Measured values reported in ChEMBL document CHEMBL4311941, “Development of Multifunctional Histone Deacetylase 6 Degraders with Potent Antimyeloma Activity” (J Med Chem, 2019).
Active and inactive are the calls of the source. The calls are words filed in the database; no cut-off is given here.

System: MM1.S
Assay: Effect on HDAC6 mRNA expression in human MM1S cells at 100 nM measured after 6 hrs by SYBR green dye-based qRT-PCR analysis
Format: functional, cell-based
Summary of the method: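 After treatment, MM1S cells washed twice with cold PBS. Total RNA extracted and normalized, then reverse-transcribed. 10 ng cDNA amplified with SYBR Green: 50 °C 2 min, 95 °C 2 min, then 40 cycles of 95 °C 1 s / 60 °C 30 s, followed by a melt curve. Expression calculated by the 2−ΔΔCt method.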

For `CCCCN(Cc1ccc(C(=O)NO)cc1)C(=O)Nc1ccc(OCCCCCn2cc(CNc3cccc4c3C(=O)N(C3CCC(=O)NC3=O)C4=O)nn2)cc1` (stereo unspecified), the Activity was “Active”.
